Source: ChEMBL document CHEMBL4152234, “Aminobenzothiazole derivatives stabilize the thermolabile p53 cancer mutant Y220C and show anticancer activity in p53-Y220C cell lines” (Eur J Med Chem, 2018)

Key:
Format in all cases: cell-based
[1] = tested on: Cellular tumor antigen p53 (Homo sapiens), P04637 [Y220C]; assay: Activation of p53 Y220C mutant in human NUGC3 cells assessed as change in TP73 mRNA level at 60 uM after 18 hrs by RT-PCR method relative to control
In short: (§1)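 p53 signalling qPCR array covering 84 p53 pathway genes. Cells were exposed for 18 h, and compound and control wells both held 0.5% DMSO. Total RNA was extracted and purified. Fold-changes were calculated by the ΔΔCt method against the untreated sample, with β2-microglobulin (B2M) as the housekeeping gene. Each cell line was run in two independent biological replicates.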

[2] = molecular target: Cellular tumor antigen p53 (Homo sapiens, UniProt P04637); assay: Activation of p53 in human NUGC4 cells assessed as change in CASP9 mRNA level at 60 uM after 18 hrs by RT-PCR method relative to control; conditions: read-out: FC
In short: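 p53 signaling qPCR array of 84 p53-pathway genes. Cells were treated in 6-well plates for 18 h with 0.5% DMSO in compound and control samples. Total RNA was extracted and fold-changes were obtained by the ΔΔCt method against untreated control, with β2-microglobulin (B2M) as housekeeping gene. Two independent biological replicates per cell line.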

[3] = tested on: Cellular tumor antigen p53 (Homo sapiens), P04637 [Y220C]; assay: Activation of p53 Y220C mutant in human NUGC3 cells assessed as change in CASP9 mRNA level at 60 uM after 18 hrs by RT-PCR method relative to control
In short: (§2)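 p53 signalling qPCR array covering 84 genes. Cells were exposed for 18 h, with 0.5% DMSO in both compound and control samples. Total RNA was extracted and purified. Fold-changes were calculated by ΔΔCt using β2-microglobulin (B2M) as the housekeeping gene. Two independent biological replicates were run per cell line.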

[4] = tested on: Cellular tumor antigen p53 (Homo sapiens), P04637 [Y220C]; assay: Activation of p53 Y220C mutant in human NUGC3 cells assessed as change in E2F3 mRNA level at 60 uM after 18 hrs by RT-PCR method relative to control; in short: as §2
[5] = tested on: Cellular tumor antigen p53 (Homo sapiens), P04637 [Y220C]; assay: Activation of p53 Y220C mutant in human NUGC3 cells assessed as change in ESR1 mRNA level at 60 uM after 18 hrs by RT-PCR method relative to control; in short: as §2
[6] = tested on: Cellular tumor antigen p53 (Homo sapiens), P04637 [Y220C]; assay: Activation of p53 Y220C mutant in human NUGC3 cells assessed as change in RELA mRNA level at 60 uM after 18 hrs by RT-PCR method relative to control; in short: as §1
[7] = tested on: Cellular tumor antigen p53 (Homo sapiens), P04637 [Y220C]; assay: Activation of p53 Y220C mutant in human NUGC3 cells assessed as change in F0X03 mRNA level at 60 uM after 18 hrs by RT-PCR method relative to control; in short: as §2
[8] = tested on: Cellular tumor antigen p53 (Homo sapiens), P04637 [Y220C]; assay: Activation of p53 Y220C mutant in human NUGC3 cells assessed as change in CDKN2A mRNA level at 60 uM after 18 hrs by RT-PCR method relative to control; in short: as §2

fold change (FC) [1]: 1.2 | fold induction at 60 µM [2]: 1 | fold change (FC) [3]: 1 | fold change (FC) [4]: 1.3 | fold change (FC) [5]: 2.3 | fold change (FC) [6]: 1.1 | fold change (FC) [7]: 2 | fold change (FC) [8]: 1.3
SMILES: CCNC(=O)c1c(O)c(I)c(-n2cccc2)c2sc(N(CC)CC)nc12
